The values that follow come from ChEMBL document CHEMBL1126564, “Synthesis and antimicrobial evaluation of a series of 7-[3-amino (or aminomethyl)-4-aryl (or cyclopropyl)-1-pyrrolidinyl]-4-quinolone- and -1,8-naphthyridone-3-carboxylic acids” (1993).

In general, MIC refers to the least concentration at which growth counts as inhibited.

Common to all, as to assay type: functional
The test system of experiment [1] is Staphylococcus aureus. Put plainly: Minimum inhibitory concentration against Staphylococcus aureus H-228. The note with it: Staphylococcus aureus; read-out: MIC. The procedure, abridged:
(§1)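 Standard microdilution method against a panel of five Gram-negative and five Gram-positive bacterial strains. The MIC (µg/mL) was recorded for each strain.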

Experiment [2] concerns Escherichia coli. Put plainly: Minimum inhibitory concentration against Escherichia coli Vogel. To be noted: Escherichia coli; read-out: MIC. The procedure, abridged:
as §1

Experiment [3] has as its system Providencia rettgeri. The experiment can be described thus: Minimum inhibitory concentration against Providencia rettgeri M-1771. To be noted: Providencia rettgeri; read-out: MIC. The procedure, abridged:
as §1

Experiment [4] relates to Staphylococcus aureus. Put plainly: Minimum inhibitory concentration against Staphylococcus aureus UC-76. To be noted: Staphylococcus aureus; read-out: MIC. Put shortly: as §1
For experiment [5], the system named is Mus musculus. The experiment can be described thus: Median protective dose determined in acute lethal system infection caused by Escherichia coli vogel in CD-1 mice (single dose sc). To be noted: read-out: PD50. The procedure, abridged:
(§2)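 Acute lethal systemic infection in female Charles River CD-1 mice; compound given once, orally (po) or subcutaneously (sc), at the time of challenge. Median protective dose (PD50, mg/kg) derived from survival.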

Experiment [6] has as its system Streptococcus pyogenes. The experiment can be described thus: Minimum inhibitory concentration against Streptococcus pyogenes C-203. The note with it: Streptococcus pyogenes; read-out: MIC. Put shortly:
as §1

For experiment [7], the system named is Klebsiella pneumoniae. The experiment can be described thus: Minimum inhibitory concentration against Klebsiella pneumoniae MGH-2. To be noted: Klebsiella pneumoniae; read-out: MIC. Put shortly:
as §1

Experiment [8] deals with Enterococcus faecalis. The experiment can be described thus: Minimum inhibitory concentration against […] MGH-2. The note with it: Enterococcus faecalis; read-out: MIC. Put shortly: as §1
The species entered for experiment [9] is Mus musculus. Put plainly: Median protective dose determined in acute lethal system infection caused by Escherichia coli vogel in CD-1 mice (single dose perorally). To be noted: po, read-out: PD50. The procedure, abridged: as §2
Experiment [10] relates to Pseudomonas aeruginosa. Put plainly: Minimum inhibitory concentration against Pseudomonas aeruginosa UI-18. To be noted: Pseudomonas aeruginosa; read-out: MIC. Put shortly: as §1
Experiment [11] relates to Enterobacter cloacae. The experiment can be described thus: Minimum inhibitory concentration against […] MA-2646. To be noted: Enterobacter cloacae; read-out: MIC. The procedure, abridged: as §1
Experiment [12] deals with Streptococcus pneumoniae. The experiment can be described thus: Minimum inhibitory concentration against Streptococcus pneumoniae SV-1. To be noted: Streptococcus pneumoniae; read-out: MIC. Put shortly: as §1
The test system of experiment [13] is Mus musculus. The experiment can be described thus: Median protective dose determined in acute lethal system infection caused by Streptococcus pyogenes C-203 in CD-1 mice (single dose sc). The note with it: read-out: PD50. Put shortly: as §2
Experiment [14] is filed under the species Mus musculus. Put plainly: Median protective dose determined in acute lethal system infection caused by Streptococcus pyogenes C-203 in CD-1 mice (single dose perorally). The note with it: po, read-out: PD50. Put shortly:
as §2

In brackets after ≈: the same amount, converted by molar mass.

As to `NC1CN(c2c(F)cc3c(=O)c(C(=O)O)cn(C4CC4)c3c2F)CC1c1ccc(O)cc1` (trans isomer), the MIC in experiment [1] was 0.1 µg/mL (≈ 0.227 µM); in [2], 0.1 µg/mL (≈ 0.227 µM); in experiment [3] it was 0.2 µg/mL (≈ 0.453 µM); in [4] it was 0.025 µg/mL (≈ 0.0566 µM); in [6], 0.1 µg/mL (≈ 0.227 µM); in experiment [7] it was 0.1 µg/mL (≈ 0.227 µM). For the same compound, the MIC in experiment [8] turned out to be 0.1 µg/mL (≈ 0.227 µM); in experiment [10], 1.6 µg/mL (≈ 3.62 µM); in experiment [11] it was 0.1 µg/mL (≈ 0.227 µM); in experiment [12], 0.1 µg/mL (≈ 0.227 µM). The ED50 is 50 mg/kg in experiment [5] and 100 mg/kg in [9].

In the case of `NC1CN(c2c(F)cc3c(=O)c(C(=O)O)cn(C4CC4)c3c2F)CC1c1ccc(F)cc1` (trans isomer), the MIC amounted to 0.025 µg/mL (≈ 0.0564 µM) in [1]; 0.1 µg/mL (≈ 0.226 µM) in experiment [2]; 0.2 µg/mL (≈ 0.451 µM) in experiment [3]; 0.013 µg/mL (≈ 0.0293 µM) in experiment [4]; 0.1 µg/mL (≈ 0.226 µM) in experiment [6]; 0.1 µg/mL (≈ 0.226 µM) in experiment [7]. Moreover, the MIC in experiment [8] is 0.1 µg/mL (≈ 0.226 µM); in experiment [10], 1.6 µg/mL (≈ 3.61 µM); in [11] it was 0.1 µg/mL (≈ 0.226 µM); in experiment [12], 0.1 µg/mL (≈ 0.226 µM). The figures for the ED50 in experiment [13] and in [14] were 40 mg/kg and 44 mg/kg, respectively.

On to `Nc1ccc(C2CN(c3c(F)cc4c(=O)c(C(=O)O)cn(C5CC5)c4c3F)CC2N)cc1` (trans isomer), for which the MIC came out at 0.1 µg/mL (≈ 0.227 µM) in experiment [1]; 0.05 µg/mL (≈ 0.114 µM) in experiment [2]; 0.2 µg/mL (≈ 0.454 µM) in [3]; 0.025 µg/mL (≈ 0.0568 µM) in experiment [4]; 0.1 µg/mL (≈ 0.227 µM) in [6]; 0.1 µg/mL (≈ 0.227 µM) in experiment [7]. For the same compound, the MIC was 0.1 µg/mL (≈ 0.227 µM) in experiment [8], 0.8 µg/mL (≈ 1.82 µM) in [10], 0.05 µg/mL (≈ 0.114 µM) in [11] and 0.1 µg/mL (≈ 0.227 µM) in experiment [12]. Moreover, the ED50 worked out at 1.6 mg/kg in [5] and 10 mg/kg in experiment [9].

As for `NC1CN(c2nc3c(cc2F)c(=O)c(C(=O)O)cn3C2CC2)CC1c1ccccc1` (centres undefined), the MIC amounted to 0.1 µg/mL (≈ 0.245 µM) in experiment [1]; 0.1 µg/mL (≈ 0.245 µM) in experiment [2]; 0.4 µg/mL (≈ 0.979 µM) in experiment [3]; 0.05 µg/mL (≈ 0.122 µM) in experiment [4]; 0.2 µg/mL (≈ 0.49 µM) in experiment [6]; 0.2 µg/mL (≈ 0.49 µM) in [7]. Moreover, the MIC was determined as 0.2 µg/mL (≈ 0.49 µM) in [8], 1.6 µg/mL (≈ 3.92 µM) in experiment [10], 0.1 µg/mL (≈ 0.245 µM) in experiment [11] and 0.1 µg/mL (≈ 0.245 µM) in experiment [12]. For the same compound, the ED50 stood at 6.5 mg/kg in experiment [5] and 11 mg/kg in experiment [9].

With `NCC1CN(c2c(F)cc3c(=O)c(C(=O)O)cn(C4CC4)c3c2F)CC1c1ccccc1` (trans isomer), the MIC in experiment [1] is 0.013 µg/mL (≈ 0.0296 µM); in experiment [2], 0.05 µg/mL (≈ 0.114 µM); in experiment [3] it was 0.1 µg/mL (≈ 0.228 µM); in experiment [4], 0.003 µg/mL (≈ 0.00683 µM); in [6], 0.013 µg/mL (≈ 0.0296 µM); in [7], 0.05 µg/mL (≈ 0.114 µM). The MIC was found to be 0.013 µg/mL (≈ 0.0296 µM) in [8], 0.8 µg/mL (≈ 1.82 µM) in experiment [10], 0.05 µg/mL (≈ 0.114 µM) in experiment [11] and 0.013 µg/mL (≈ 0.0296 µM) in [12]. For the same compound, the ED50 in [13] is 1.6 mg/kg; in [14] it was 10 mg/kg.

Consider `NCC1CN(c2nc3c(cc2F)c(=O)c(C(=O)O)cn3C2CC2)CC1c1ccccc1` (trans isomer), for which the MIC in experiment [1] was 0.025 µg/mL (≈ 0.0592 µM); in experiment [2], 0.05 µg/mL (≈ 0.118 µM); in experiment [3] it was 0.1 µg/mL (≈ 0.237 µM); in experiment [4] it was 0.006 µg/mL (≈ 0.0142 µM); in experiment [6] it was 0.025 µg/mL (≈ 0.0592 µM); in [7] it was 0.05 µg/mL (≈ 0.118 µM). Also, the MIC is 0.025 µg/mL (≈ 0.0592 µM) in experiment [8], 0.8 µg/mL (≈ 1.89 µM) in experiment [10], 0.05 µg/mL (≈ 0.118 µM) in experiment [11] and 0.013 µg/mL (≈ 0.0308 µM) in [12]. The values for the ED50 in [13] and in experiment [14] were 4.5 mg/kg and 27 mg/kg, respectively.

Consider `Nc1ccc(C2CN(c3nc4c(cc3F)c(=O)c(C(=O)O)cn4C3CC3)CC2N)cc1` (trans isomer), for which the MIC was determined as 0.2 µg/mL (≈ 0.472 µM) in experiment [1]; 0.1 µg/mL (≈ 0.236 µM) in [2]; 0.4 µg/mL (≈ 0.945 µM) in experiment [3]; 0.05 µg/mL (≈ 0.118 µM) in [4]; 0.2 µg/mL (≈ 0.472 µM) in experiment [6]; 0.2 µg/mL (≈ 0.472 µM) in experiment [7]. The MIC in experiment [8] is 0.2 µg/mL (≈ 0.472 µM); in experiment [10] it was 1.6 µg/mL (≈ 3.78 µM); in experiment [11] it was 0.1 µg/mL (≈ 0.236 µM); in experiment [12], 0.2 µg/mL (≈ 0.472 µM). For the same compound, the ED50 turned out to be 3.1 mg/kg in experiment [5] and 24 mg/kg in experiment [9].

In the case of `CN(C)c1ccc(C2CN(c3c(F)cc4c(=O)c(C(=O)O)cn(C5CC5)c4c3F)CC2N)cc1` (centres undefined), the MIC in [1] was determined as 0.025 µg/mL (≈ 0.0534 µM); in experiment [2] it was 0.2 µg/mL (≈ 0.427 µM); in experiment [3], 0.4 µg/mL (≈ 0.854 µM); in [4], 0.013 µg/mL (≈ 0.0277 µM); in [6], 0.1 µg/mL (≈ 0.213 µM); in experiment [7] it was 0.2 µg/mL (≈ 0.427 µM). For the same compound, the MIC in experiment [8] came out at 0.1 µg/mL (≈ 0.213 µM); in experiment [10], 3.1 µg/mL (≈ 6.62 µM); in experiment [11] it was 0.2 µg/mL (≈ 0.427 µM); in [12] it was 0.1 µg/mL (≈ 0.213 µM).
